Screens as filed in PubChem.
ADAM10 inh: inhibits human ADAM10; inhibition, % at 7 µM; AID 720582; recombinant ADAM10, EDANS/DABCYL FRET peptide cleavage, 3 h; hit rate 0.62% among 370,000;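 active = inhibition above a per-campaign cutoff equal to the mean of compounds falling between control-based bounds plus 3 SD, cut at about 20% in these data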
SKN-1 inh: blocks SKN-1 activity in C. elegans | C. elegans VP596 Pgst-4::GFP/RFP ratio, acrylamide-induced, 24 h | inhibition, % at 21.8 µM | hit rate 0.49% among 360,000 | AID 624304;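 active = interference check ratio from 0.5 to 1.5 plus GFP to RFP signal ratio inhibition reaching or exceeding a fixed threshold, cut at about 30% in these data, passing the limit was not always enough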
MT1-MMP act inh: blocks activation of human MT1-MMP | GFP/RFP ratio change, % at 20 µM | P50281 | hit rate 0.061% among 360,000 | HT1080 RFP-PRO-GFP cells, GFP/RFP ratio fluorescence, overnight; percent of plate control window, DMSO zero;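 active = GFP/RFP ratio change of at least 30% with cell ATP level not reduced by more than half and red fluorescence within 50% of control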
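Material: RFP-PRO-GFP reporter HT1080 cells. Dosing: single-point 20 µM compound, 1% DMSO. Controls: DMSO and RFP-L50D-GFP cell wells. Timing: cells overnight before dosing, compound overnight, 37 °C, 5% CO2. Measure: GFP/RFP fluorescence ratio.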
MPTP inh: blocks calcium-induced mitochondrial swelling; isolated mouse mitochondria, Ca2+ swelling absorbance, 30 min; inhibition, % at 10 µM; hit rate 1.4% among 360,000; AID 602449;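 active = inhibition of 50% or more, scaled per plate between neutral and stimulator controls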
ADAM17 inh: inhibits human ADAM17. recombinant ADAM17, EDANS/DABCYL FRET peptide cleavage. hit rate 0.83% among 370,000. P78536. AID 720648. inhibition, % at 6.95 µM;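 active = inhibition above the mean of compounds lying between control limits plus 3 SD, set per campaign, cut at about 8.5% in these data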
Target sequence (P78536 215-824 limits assumed): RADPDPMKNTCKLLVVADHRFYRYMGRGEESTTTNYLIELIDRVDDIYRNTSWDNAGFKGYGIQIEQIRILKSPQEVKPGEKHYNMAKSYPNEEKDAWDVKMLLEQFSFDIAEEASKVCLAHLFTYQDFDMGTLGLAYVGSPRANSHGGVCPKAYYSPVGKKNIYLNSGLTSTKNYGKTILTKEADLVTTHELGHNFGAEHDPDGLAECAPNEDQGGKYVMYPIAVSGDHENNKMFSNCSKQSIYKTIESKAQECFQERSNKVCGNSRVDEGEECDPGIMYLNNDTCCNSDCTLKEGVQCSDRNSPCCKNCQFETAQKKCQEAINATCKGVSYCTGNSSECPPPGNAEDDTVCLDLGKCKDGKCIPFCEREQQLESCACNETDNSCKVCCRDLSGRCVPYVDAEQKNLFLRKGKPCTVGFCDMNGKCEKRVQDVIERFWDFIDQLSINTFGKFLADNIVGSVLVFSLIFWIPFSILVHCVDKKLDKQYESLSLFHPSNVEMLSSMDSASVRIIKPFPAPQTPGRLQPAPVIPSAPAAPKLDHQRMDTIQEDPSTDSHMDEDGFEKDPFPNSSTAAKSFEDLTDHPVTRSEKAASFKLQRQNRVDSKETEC
NR3A LBD binder: modulates the human NR3A ligand-binding domain | hit rate 2.5% among 340,000 | NR3A LBD differential scanning fluorimetry, Tm shift; 0% = protein alone, 100% = glycine-bound protein | Tm shift relative to glycine control, % at 25 µM | AID 1259313;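 active = melting temperature shift of at least 10% of the positive control shift, at one fixed dose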
Rh123 counter: membrane potential counter-screen of mitochondrial pore inhibitors | shares compounds with MPTP inh | inhibition, % at 10 µM | hit rate 78% among 5,000 | isolated mitochondria, Rhodamine 123 fluorescence; in the data active = inhibition above about 22%
MPTP abs DR: MPTP inhibition, dose response swelling confirmation. hit rate 58% among 780. isolated mitochondria swelling, absorbance. IC50, µM. shares compounds with MPTP inh; in the data active = IC50 below about 20 µM
MPTP cs DR: active in counter-screen for permeability transition pore inhibitors; shares compounds with MPTP inh; isolated mitochondria counterscreen, fluorescence read-out; IC50, µM; hit rate 49% among 780; in the data active = IC50 below about 80 µM
A number is an active result; n = inactive; x = not tested or not shown. This is a sample that favours compounds with a hit; in the whole collection about 4.7% have one here.

SMILES | ADAM10 inh | SKN-1 inh | MT1-MMP act inh | MPTP inh | ADAM17 inh | NR3A LBD binder | Rh123 counter | others
O=C(CSc1nc(-c2ccccc2)nc2ccccc12)Nc1cccc(C(=O)O)c1 | n | n | n | n | n | n | x
CC(C)(C)n1nnnc1CN(Cc1ccc(F)cc1)Cc1ccco1 | n | n | n | n | n | n | x
Cc1ccc(/C=C/C(=O)Nc2ccc([N+](=O)[O-])cc2)o1 | n | n | n | 89 | n | n | 75
Cc1cccc(C(=O)Nc2ccc3ccccc3c2)c1 | n | n | n | n | n | n | x
O=C(Nc1ccc(Cl)cc1)Nc1cc([N+](=O)[O-])ccc1F | n | n | n | 93 | n | n | 93
CCCCNC(=S)Nc1ccc(Cl)cc1 | n | n | n | 83 | n | n | 81
CCOC(=O)c1c(CN2CCN(CCO)CC2)n(C)c2cc(Br)c(OC)cc12 | n | n | n | 68 | n | n | n | MPTP abs DR=n;MPTP cs DR=n
COc1ccc(C2C(C(=O)Nc3cccnc3)=C(C)Nc3nc(-c4cccs4)nn32)cc1 (configuration not stated) | n | n | n | n | n | n | x
COC1CCN(C(=O)C2CCC(=O)N(C3CCCCCC3)C2)CC1 (configuration not stated) | n | n | n | n | n | n | x
Cc1cc(-c2ccccc2)nc(N/N=C/c2ccc(O)cc2)n1 | n | n | n | n | n | n | x
O=C(O)[C@H]1CCCC[C@H]1C(=O)NCCc1ccccc1 | n | n | n | n | n | n | x
COc1ccccc1CNc1nc(NCc2ccccc2SC)c2sccc2n1 | n | n | n | 84.6 | n | x | 84.4
O=C(CN1C(=O)S/C(=C/c2ccncc2)C1=O)Nc1ccccc1 | n | n | n | n | n | n | x
CC(=O)c1ccc(NC(=O)c2ccc(S(=O)(=O)N3CCCC3)cc2)cc1 | n | n | n | n | n | n | x
Cc1nn(-c2ccccc2)c(Cl)c1C(=O)N(C)CC(=O)Nc1cccc(F)c1 | n | n | n | n | n | n | x
O=C(c1ccc(-c2ccccc2)c(F)c1)C1CCCN(C(=O)c2cncs2)C1 (configuration not stated) | n | n | n | 52 | n | n | 52
Cc1ccc2c(c1)c1c3n2CCN(C(=O)CN2CCN(C)CC2)C3CCC1 (configuration not stated) | n | n | n | 75 | n | n | n | MPTP abs DR=20;MPTP cs DR=n
CCN1CCN(c2nc3sc4c(c3c3ncnn23)CC(C)CC4)CC1 (configuration not stated) | n | 64.8 | n | n | n | n | x
O=C(Nc1cccc(S(=O)(=O)N2CCCCC2)c1)Nc1ccc(Cl)cc1Cl | n | n | n | 84.9 | n | n | 72.8
N#CCCn1c(SCC(=O)NCc2ccco2)nc2ccccc21 | n | n | n | 74 | n | n | n | MPTP abs DR=n;MPTP cs DR=n
COc1ccccc1OCC(=O)c1[nH]c(C)c(C(C)=O)c1C | n | n | n | n | n | n | x
C/C(=N\NC(=S)NCC(C)(C)C)c1cc(F)cc(F)c1O | n | n | n | 85.1 | n | n | 73.2
CC(=NNc1ccc2ccccc2n1)c1ccccn1 | n | x | x | x | n | x | x
O=C(O)c1cccc(NC(=S)NC(=O)c2ccc3ccccc3c2)c1 | n | n | n | n | n | n | x
Cc1c(NC(=O)c2cc3c(s2)-c2ccccc2OC3)cccc1[N+](=O)[O-] | n | n | n | 64 | n | n | 77
SMILES | ADAM10 inh | SKN-1 inh | MT1-MMP act inh | MPTP inh | ADAM17 inh | NR3A LBD binder | Rh123 counter | others
CC(=O)c1ccc(S(=O)(=O)Nc2ccc(S(=O)(=O)N3CCCCC3)cc2)cc1 | n | n | n | n | n | n | x
O=[N+]([O-])c1ccc(/C=C/c2ccc3cccc(O)c3n2)cc1 | n | n | n | n | n | n | x
Cc1cc(/C=C(\C#N)C(=O)NCCc2c[nH]c3ccccc23)c(C)n1C | n | n | n | n | n | n | x
COc1cc(NS(=O)(=O)c2ccc(NC(C)=O)cc2)ncn1 | n | n | n | n | n | n | x
Clc1ccccc1OCCn1cnc2ccccc21 | n | n | n | n | n | n | x
COc1ccc(-c2nnn(Cc3ccccc3)n2)cc1 | n | n | n | n | n | n | x
O=C(Nc1cccc([N+](=O)[O-])c1)ONC1=NCCCCC1 | n | n | x | 68 | n | n | 77
C=CCSc1n[nH]c(-c2ccccc2)n1 | n | n | n | n | n | n | x
O=C(Nc1ccc(Cl)cc1Cl)NC1CCN(S(=O)(=O)c2ccc(F)cc2)CC1 | n | n | n | 95.6 | n | 21.4 | 89.5
C=CCC[C@H](Cc1ccc(F)cc1)C(=O)OC[C@@H](Cc1c[nH]c2ccccc12)NC(=O)[C@@H](CC=C)CC(=O)N[C@H](CO)Cc1ccccc1 | n | n | n | n | n | n | x
NC(c1csc(NC(=O)Nc2ccc(OC(F)(F)F)cc2)n1)C1CCCCC1 (configuration not stated) | n | n | n | 62 | n | x | 88
COc1ccc(NC(=O)C2CCC(CNS(=O)(=O)c3cccs3)CC2)cc1OC (configuration not stated) | n | n | n | n | n | n | x
CN1CCN(C2=Cc3ccccc3Sc3cc(F)c(F)cc32)CC1 | n | n | n | 93 | n | n | n
O=C(CSc1nc2ccccc2s1)NNC(=S)Nc1ccc(Cl)cc1 | n | n | n | 93 | n | 32 | 86
CC1CCc2sc3nc(NCc4ccco4)n4ncnc4c3c2C1 (configuration not stated) | n | n | n | n | n | n | x
N#C/C(=C\c1cccc(Oc2ccc(C(F)(F)F)cc2[N+](=O)[O-])c1)c1nc2ccccc2[nH]1 | n | n | n | 155 | n | n | 105
CN(C)CCNC(=O)c1ccc(Sc2ccc(Br)cc2)c([N+](=O)[O-])c1 | n | n | n | 102 | n | n | n | MPTP abs DR=5.8;MPTP cs DR=n
CC1CCc2nc(NC(=O)C3COc4ccccc4O3)sc2C1 (configuration not stated) | n | n | n | n | n | n | x
COc1ccc(NC(=S)NCCSc2ccc(Cl)cc2)c(OC)c1 | n | n | n | n | n | n | x
